Reference: ChEMBL document CHEMBL1914454, “Novel N-linked aminopiperidine inhibitors of bacterial topoisomerase type II: broad-spectrum antibacterial agents with reduced hERG activity” (J Med Chem, 2011)

Experiments:
Staphylococcus aureus = assay: Antibacterial activity against Staphylococcus aureus ARC516 infected in CD1 mouse neutropenic thigh infection model assessed as 1 log reduction in colony forming unit per […] at 20 mg/kg, ip qd administered 2 hrs post-infection measured 24 hrs post-treatment relative to vehicle treated control; format: functional; conditions: route intraperitoneal
Summary of the method: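 Mice rendered neutropenic with ip cyclophosphamide (150 mg/kg 4 days and 100 mg/kg 1 day before infection), then infected with MSSA ARC516 at a target 5 × 10⁵ cfu/thigh. Groups of five dosed ip once daily from 2 h post-infection; vehicle group of five. At 24 h after treatment start, thighs homogenized and plated on tryptic soy agar, 37 °C overnight, cfu counted.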

Mus musculus = assay: AUC (infinity) in Staphylococcus aureus ARC516 infected in CD1 mouse neutropenic thigh infection model at 20 mg/kg, ip qd by LC-MS/MS analysis; format: ADME, organism-based; design: time infinity, dose 20 mg/kg, route intraperitoneal; conditions: in vivo
Summary of the method: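 Exposure in neutropenic CD-1 mice thigh-infected with S. aureus ARC516 (target 5 × 10⁵ cfu/thigh), dosed ip once daily from 2 h post-infection. Groups of three killed at timed intervals; blood taken by cardiac puncture. Plasma drug measured by LC-MS/MS; parameters from a noncompartmental model.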

AUC (Mus musculus): 2.5 µg/h/mL
SMILES: C[C@H]1COc2c(N3CCN(C)CC3)c(F)cc3c(=O)c(C(=O)O)cn1c23.C[C@H]1COc2c(N3CCN(C)CC3)c(F)cc3c(=O)c(C(=O)O)cn1c23.O [LEVOFLOXACIN]
FC (Staphylococcus aureus): 1.46
